In ChEMBL document CHEMBL2434898, “New β-phospholactam as a carbapenem transition state analog: Synthesis of a broad-spectrum inhibitor of metallo-β-lactamases” (Bioorg Med Chem Lett, 2013) one finds inhibition and Activity data, which are given here for one compound.

Active and inactive are the calls of the source. The calls are words filed in the database; no cut-off is given here.

Assay [1] is described as follows: Inhibition of Metallo-beta-lactamase L1 (unknown origin) assessed as inhibition of nitrocefin hydrolysis at 100 uM by spectrophotometry. Summed up: (§1)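 Purified metallo-β-lactamases (subclass B1: IMP-1, CcrA, Bla2, NDM-1; B3: L1) were mixed with inhibitor dissolved in DMSO with no pre-incubation before the hydrolysis assay. Activity is reported as percent inhibition.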

Assay [2] can be described thus: Inhibition of Metallo-beta-lactamase Bla2 (unknown origin) assessed as inhibition of nitrocefin hydrolysis at 100 uM by spectrophotometry. Summed up:
as §1

A short description of assay [3]: Inhibition of Metallo-beta-lactamase IMP-1 (unknown origin) assessed as inhibition of nitrocefin hydrolysis at 100 uM by spectrophotometry. Summed up:
as §1

The nature of assay [4]: Activation of metallo-beta-lactamase NDM1 (unknown origin) assessed as hydrolysis of nitrocefin at 100 uM by spectrophotometry. Summed up: as §1
The nature of assay [5]: Activation of metallo-beta-lactamase CcrA (unknown origin) assessed as hydrolysis of nitrocefin at 100 uM by spectrophotometry. Summed up: as §1
The nature of assay [6]: Inhibition of Metallo-beta-lactamase Bla2 (unknown origin) assessed as inhibition of nitrocefin hydrolysis preincubated at 100 uM before substrate addition by spectrophotometry. The note with it: TDE = time-dependent effect.
A short description of assay [7]: Inhibition of Metallo-beta-lactamase NDM1 (unknown origin) assessed as inhibition of nitrocefin hydrolysis preincubated at 100 uM before substrate addition by spectrophotometry. The note with it: TDE = time-dependent effect.
Assay [8] is described as follows: Inhibition of Metallo-beta-lactamase CcrA (unknown origin) assessed as inhibition of nitrocefin hydrolysis preincubated at 100 uM before substrate addition by spectrophotometry. The note with it: TDE = time-dependent effect.
Assay [9] is described as follows: Inhibition of Metallo-beta-lactamase IMP-1 (unknown origin) assessed as inhibition of nitrocefin hydrolysis preincubated at 100 uM before substrate addition by spectrophotometry. Particulars: TDE = time-dependent effect.
The nature of assay [10]: Inhibition of Metallo-beta-lactamase Bla2 (unknown origin) assessed as inhibition of nitrocefin hydrolysis preincubated at 100 uM for 30 mins before substrate addition by spectrophotometry. Summed up:
(§2)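 Each enzyme (IMP-1, CcrA, Bla2, NDM-1 of subclass B1; L1 of B3) was pre-incubated with inhibitor in DMSO for 30 min, then substrate hydrolysis was measured. Results are given as percent inhibition.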

Assay [11] is described as follows: Inhibition of Metallo-beta-lactamase NDM1 (unknown origin) assessed as inhibition of nitrocefin hydrolysis preincubated at 100 uM for 30 mins before substrate addition by spectrophotometry. Summed up:
as §2

The nature of assay [12]: Inhibition of Metallo-beta-lactamase CcrA (unknown origin) assessed as inhibition of nitrocefin hydrolysis preincubated at 100 uM for 30 mins before substrate addition by spectrophotometry. Summed up:
as §2

Assay [13] is described as follows: Inhibition of Metallo-beta-lactamase IMP-1 (unknown origin) assessed as inhibition of nitrocefin hydrolysis preincubated at 100 uM for 30 mins before substrate addition by spectrophotometry. Summed up: as §2
Assay [14] can be described thus: Inhibition of metallo-beta-lactamase L1 (unknown origin) assessed as inhibition of nitrocefin hydrolysis preincubated at 100 before substrate addition by spectrophotometry. Particulars: TDE = time-dependent effect.
Assay [15] can be described thus: Inhibition of metallo-beta-lactamase L1 (unknown origin) assessed as inhibition of nitrocefin hydrolysis preincubated at 100 uM for 30 mins before substrate addition by spectrophotometry. Summed up:
as §2

`CC(=O)OC1C2CCC(C(=O)O)N2P1(=O)O` (stereo not given): the inhibition was 37% in [1]; 22% in [2]; 48% in assay [3]; “tde” in assay [6]; “tde” in assay [7]; “tde” in assay [8]. Further, the inhibition entry is “tde” in assay [9]; 94% in assay [10]; 53% in assay [11]; 69% in assay [12]; 70% in assay [13]; “tde” in assay [14]. Further, the inhibition in [15] came out at 70%. The outcome in [4] and in [5] was Active.

As usually defined, the inhibition is the change of the read-out against control, counted positive when it falls.
